According to ChEMBL document CHEMBL1157361, “Steady-state disposition of the nonpeptidic protease inhibitor tipranavir when coadministered with ritonavir” (Antimicrob Agents Chemother, 2007):

How the values were obtained:
[1] = Biodistribution in healthy human urine assessed as Tipranavir glucuronidation conjugate H-3 level at 500 mg, po twice daily coadministered with ritonavir 200 mg, po twice daily for 21 days with additional single dose of 551 mg, po on day 7; type: ADME, organism-based; settings: in vivo, 504 h
In short: (§1)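 Healthy male nonsmoking volunteers (9 completed) on TPV 500 mg + RTV 200 mg orally twice daily. On day 7, after a light snack 60 min earlier, they took 500 mg [14C]TPV (90 µCi) + 200 mg RTV and fasted 4 h; unlabelled dosing then resumed to day 20. Samples were stored at about –20°C until analysis.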

Homo sapiens [2] = experiment: Volume of distribution ( 0 to infinity) in healthy human blood at 500 mg, po twice daily coadministered with ritonavir 200 mg, po twice daily for 21 days with additional single dose of 551 mg, po on day 7; type: ADME, organism-based; settings: in vivo, 504 h; in short: as §1
[3] = Biodistribution in healthy human urine assessed as Tipranavir hydroxyl metabolite H-1 level at 500 mg, po twice daily coadministered with ritonavir 200 mg, po twice daily for 21 days with additional single dose of 551 mg, po on day 7; type: ADME, organism-based; settings: in vivo, 504 h; in short: as §1
[4] = Biodistribution in healthy human feces assessed as Tipranavir hydroxyl metabolite H-1 level at 500 mg, po twice daily coadministered with ritonavir 200 mg, po twice daily for 21 days with additional single dose of 551 mg, po on day 7; type: ADME, organism-based; settings: in vivo, 504 h; in short: as §1
Plasma [5] = experiment: Biodistribution in healthy human plasma assessed as Tipranavir glucuronidation conjugate H-3 level at 500 mg, po twice daily coadministered with ritonavir 200 mg, po twice daily for 21 days with additional single dose of 551 mg, po on day 7 measured 3 hrs postdose; type: ADME, organism-based; settings: in vivo; in short: as §1
Plasma [6] = experiment: Biodistribution in healthy human plasma assessed as Tipranavir hydroxyl metabolite H-1 level at 500 mg, po twice daily coadministered with ritonavir 200 mg, po twice daily for 21 days with additional single dose of 551 mg, po on day 7 measured 3 hrs postdose; type: ADME, organism-based; settings: in vivo; in short: as §1
[7] = Biodistribution in healthy human excreta assessed as Tipranavir oxidation metabolite H-2 level at 500 mg, po twice daily coadministered with ritonavir 200 mg, po twice daily for 21 days with additional single dose of 551 mg, po on day 7; type: ADME, organism-based; settings: in vivo, 504 h; in short: as §1
[8] = Biodistribution in healthy human excreta assessed as Tipranavir hydroxyl metabolite H-1 level at 500 mg, po twice daily coadministered with ritonavir 200 mg, po twice daily for 21 days with additional single dose of 551 mg, po on day 7; type: ADME, organism-based; settings: in vivo, 504 h; in short: as §1
Homo sapiens [9] = experiment: Volume of distribution ( 0 to 12 hrs) in healthy human blood at 500 mg, po twice daily coadministered with ritonavir 200 mg, po twice daily for 21 days with additional single dose of 551 mg, po on day 7; type: ADME, organism-based; settings: in vivo; in short: as §1
Homo sapiens [10] = experiment: Cmax ( 0 to 12 hrs) in healthy human plasma at 500 mg, po twice daily coadministered with ritonavir 200 mg, po twice daily for 21 days with additional single dose of 551 mg, po on day 7; type: ADME, organism-based; parameters: dose 500 mg, route oral; settings: in vivo; in short: as §1
Homo sapiens [11] = experiment: Tlast ( 0 to infinity) in healthy human plasma at 500 mg, po twice daily coadministered with ritonavir 200 mg, po twice daily for 21 days with additional single dose of 551 mg, po on day 7; type: ADME, organism-based; settings: in vivo, 504 h; in short: as §1
[12] = Biodistribution in healthy human sexcreta assessed as Tipranavir glucuronidation conjugate H-3 level at 500 mg, po twice daily coadministered with ritonavir 200 mg, po twice daily for 21 days with additional single dose of 551 mg, po on day 7; type: ADME, organism-based, Excreta; settings: in vivo, 504 h; in short: as §1
Homo sapiens [13] = experiment: Volume of distribution ( 0 to infinity) in healthy human plasma at 500 mg, po twice daily coadministered with ritonavir 200 mg, po twice daily for 21 days with additional single dose of 551 mg, po on day 7; type: ADME, organism-based; settings: in vivo, 504 h; in short: as §1
Homo sapiens [14] = experiment: Volume of distribution ( 0 to 12 hrs) in healthy human plasma at 500 mg, po twice daily coadministered with ritonavir 200 mg, po twice daily for 21 days with additional single dose of 551 mg, po on day 7; type: ADME, organism-based; settings: in vivo; in short: as §1
[15] = Biodistribution in healthy human assessed as radioactive drug dose recovery in feces at 500 mg, po twice daily coadministered with ritonavir 200 mg, po twice daily for 21 days with additional single dose of 551 mg, po on day 7; type: ADME, organism-based; settings: in vivo, 504 h; in short: as §1
Homo sapiens [16] = experiment: Biodistribution in healthy human assessed as radioactive drug dose recovery at 500 mg, po twice daily coadministered with ritonavir 200 mg, po twice daily for 21 days with additional single dose of 551 mg, po on day 7; type: ADME, organism-based; settings: in vivo, 504 h; in short: as §1
[17] = Biodistribution in healthy human assessed as radioactive drug dose recovery in urine at 500 mg, po twice daily coadministered with ritonavir 200 mg, po twice daily for 21 days with additional single dose of 551 mg, po on day 7; type: ADME, organism-based; settings: in vivo, 504 h
[18] = Biodistribution in healthy human urine at 500 mg, po twice daily coadministered with ritonavir 200 mg, po twice daily for 21 days with additional single dose of 551 mg, po on day 7; type: ADME, organism-based; settings: in vivo, 504 h; in short: as §1
[19] = Biodistribution in healthy human feces assessed as Tipranavir oxidation metabolite H-2 level at 500 mg, po twice daily coadministered with ritonavir 200 mg, po twice daily for 21 days with additional single dose of 551 mg, po on day 7; type: ADME, organism-based; settings: in vivo, 504 h; in short: as §1
[20] = Biodistribution in healthy human excreta at 500 mg, po twice daily coadministered with ritonavir 200 mg, po twice daily for 21 days with additional single dose of 551 mg, po on day 7; type: ADME, organism-based; settings: in vivo, 504 h; in short: as §1
Homo sapiens [21] = experiment: Tlast ( 0 to infinity) in healthy human blood at 500 mg, po twice daily coadministered with ritonavir 200 mg, po twice daily for 21 days with additional single dose of 551 mg, po on day 7; type: ADME, organism-based; settings: in vivo, 504 h; in short: as §1
[22] = Tmax in healthy human at 500 mg, po twice daily coadministered with ritonavir 200 mg, po twice daily for 21 days with additional single dose of 551 mg, po on day 7; type: ADME, organism-based; settings: in vivo; in short: as §1
Homo sapiens [23] = experiment: Volume of distribution in healthy human at 500 mg, po twice daily coadministered with ritonavir 200 mg, po twice daily for 21 days with additional single dose of 551 mg, po on day 7; type: ADME, organism-based; settings: in vivo, 504 h; in short: as §1
[24] = Drug level in healthy human at 500 mg, po twice daily coadministered with ritonavir 200 mg, po twice daily for 21 days with additional single dose of 551 mg, po on day 7 measured 12 hrs postdose; type: ADME, organism-based; settings: plasma; in short: as §1
[25] = AUC (0 to 12 hrs) in healthy human at 500 mg, po twice daily coadministered with ritonavir 200 mg, po twice daily for 21 days with additional single dose of 551 mg, po on day 7; type: ADME, organism-based; parameters: dose 500 mg, time < 12 hr, route oral; settings: plasma; in short: as §1
[26] = Clearance life in healthy human at 500 mg, po twice daily coadministered with ritonavir 200 mg, po twice daily for 21 days with additional single dose of 551 mg, po on day 7; type: ADME, organism-based; settings: in vivo; in short: as §1
Homo sapiens [27] = experiment: Toxicity in healthy human at 500 mg, po twice daily coadministered with ritonavir 200 mg, po twice daily for 21 days with additional single dose of 551 mg, po on day 7; type: organism-based; settings: in vivo, 504 h
[28] = Cmax in healthy human at 500 mg, po twice daily coadministered with ritonavir 200 mg, po twice daily for 21 days with additional single dose of 551 mg, po on day 7; type: ADME, organism-based; parameters: dose 500 mg, route oral; settings: in vivo; in short: as §1
[29] = Half life in healthy human at 500 mg, po twice daily coadministered with ritonavir 200 mg, po twice daily for 21 days with additional single dose of 551 mg, po on day 7; type: ADME, organism-based; settings: in vivo; in short: as §1

CCC[C@@]1(CCc2ccccc2)CC(O)=C([14C@H](CC)c2cccc(NS(=O)(=O)c3ccc(C(F)(F)F)cn3)c2)C(=O)O1 gave a Drug uptake [1] of 0.5 %ID, a Vd (Homo sapiens [2]) of 44.23 L and a Drug uptake [3] of less than 0.1 %ID. For the same compound, the Drug uptake [4] was 3.2 %ID, the Drug uptake (Plasma [5]) was 0.05 µg/mL and the Drug uptake (Plasma [6]) was 0.1 µg/mL. The Drug uptake [7] was 0.4 %ID, the Drug uptake [8] was 3.2 %ID and the Vd (Homo sapiens [9]) was 15.68 L. The Cmax (Homo sapiens [10]) was 90.5 µM, the Tlast (Homo sapiens [11]) was 90.67 h and the Drug uptake [12] was 0.5 %ID. For the same compound, the Vd (Homo sapiens [13]) was 32.47 L, the Vd (Homo sapiens [14]) was 8.32 L and the Drug uptake [15] was 70.4%. The Drug uptake (Homo sapiens [16]) was 75.3%, the Drug uptake [17] was 4.59% and the Drug uptake [18] was less than 0.1 %ID. It also gave a Drug uptake [19] of 0.4 %ID, a Drug uptake [20] of 53.5 %ID and a Tlast (Homo sapiens [21]) of 64 h.

Compound CCC[C@@]1(CCc2ccccc2)CC(O)=C([C@H](CC)c2cccc(NS(=O)(=O)c3ccc(C(F)(F)F)cn3)c2)C(=O)O1 [TIPRANAVIR] has a Tmax [22] of 2.9 h, a Vd (Homo sapiens [23]) of 9.6 L and a concentration at 12 h [24] of 25.9 µM. The AUC(0-t) at 12 h [25] was 657 µM·h, the CL/F [26] was 24.5 mL/min and the Activity (Homo sapiens [27]) was “Non-toxic”. The Cmax [28] was 99.4 µM and the half-life [29] was 4.6 h.
